ChEMBL document CHEMBL1759935, “Pharmacokinetic optimisation of novel indole-2-carboxamide cannabinoid CB1 antagonists” (Bioorg Med Chem Lett, 2011)

Key:
[1] = Intrinsic clearance in human gut microsomes in presence of UGT; type: ADME, Microsome
Outline: (§1)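 UGT pathway: human gut or liver microsomes at 0.5 mg protein/mL with 2 mM UDPGA, alamethicin and 1 mM MgCl2, pH 7.1. Compound depletion measured by LC–MS/MS in duplicate time-course incubations; intrinsic clearance expressed per mg protein.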

[2] = Intrinsic clearance in human liver microsomes in presence of UGT; type: ADME, Microsome; outline: as §1
[3] = Intrinsic clearance in human gut microsomes in presence of NADPH; type: ADME, Microsome
Outline: (§2)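 Pooled human microsomes (gut or liver) at 0.5 mg protein/mL with 1 mM NADPH, pH 7.4 (P450 pathway). Compound loss followed by LC–MS/MS in duplicate time-course incubations; intrinsic clearance given per mg protein.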

Cannabinoid receptor 1 [4] = biological target: T1, Cannabinoid receptor 1 (Homo sapiens, UniProt P21554); test: Antagonist activity against human CB1 receptor; type: functional
T1 sequence (P21554 whole entry): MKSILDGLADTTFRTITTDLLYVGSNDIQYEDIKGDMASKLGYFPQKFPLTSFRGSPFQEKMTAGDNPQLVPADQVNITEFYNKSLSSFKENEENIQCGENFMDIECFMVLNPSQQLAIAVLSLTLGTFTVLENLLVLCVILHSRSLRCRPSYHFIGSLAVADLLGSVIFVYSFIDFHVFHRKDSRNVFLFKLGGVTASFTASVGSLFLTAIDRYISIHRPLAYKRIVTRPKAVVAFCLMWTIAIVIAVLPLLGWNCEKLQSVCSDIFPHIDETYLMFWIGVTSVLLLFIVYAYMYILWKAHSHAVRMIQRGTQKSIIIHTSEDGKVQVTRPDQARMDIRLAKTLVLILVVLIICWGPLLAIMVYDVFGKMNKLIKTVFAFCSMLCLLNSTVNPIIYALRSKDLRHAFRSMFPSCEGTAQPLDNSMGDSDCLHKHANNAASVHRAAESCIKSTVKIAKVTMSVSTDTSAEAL

[5] = Intrinsic clearance in human liver microsomes in presence of NADPH; type: ADME, Microsome; outline: as §2
[6] = Intrinsic clearance in rat gut microsomes in presence of NADPH; type: ADME, Microsome
Outline: (§3)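 P450 pathway: compound depletion in duplicate time-course incubations of microsomes at 0.5 mg protein/mL with 1 mM NADPH, pH 7.4. Liver microsomes prepared in-house; small intestinal microsomes purchased. Loss measured by LC–MS/MS; CL_int expressed per mg microsomal protein.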

Mus musculus [7] = organism: Mus musculus; test: Clearance in mouse; type: ADME, organism-based; details: in vivo
[8] = Intrinsic clearance in mouse liver microsomes in presence of NADPH; type: ADME, Microsome; outline: as §3
[9] = Intrinsic clearance in rat gut microsomes in presence of UGT; type: ADME, Microsome
Outline: (§4)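 UGT pathway: compound loss in duplicate time-course incubations of liver (prepared in-house) or small intestinal microsomes at 0.5 mg protein/mL, with 2 mM UDPGA, alamethicin and 1 mM MgCl₂ at pH 7.1. Detection by LC–MS/MS; CL_int expressed per mg microsomal protein.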

[10] = Intrinsic clearance in mouse gut microsomes in presence of NADPH; type: ADME, Microsome; outline: as §3
Rattus norvegicus = organism: Rattus norvegicus; test: Clearance in rat; type: ADME, organism-based; details: in vivo
Canis familiaris = organism: Canis familiaris; test: Clearance in dog; type: ADME, organism-based, Canis lupus familiaris; details: in vivo
[11] = Intrinsic clearance in dog liver microsomes in presence of UGT; type: ADME, Canis lupus familiaris, Microsome; outline: as §4
[12] = Intrinsic clearance in dog gut microsomes in presence of UGT; type: ADME, Canis lupus familiaris, Microsome; outline: as §4
Cannabinoid receptor 2 = Cannabinoid receptor 2 (Homo sapiens, UniProt P34972); test: Displacement of [3H]CP55940 from human recombinant CB2 receptor expressed in Sf9 cells
Sequence of Cannabinoid receptor 2 (P34972 whole entry): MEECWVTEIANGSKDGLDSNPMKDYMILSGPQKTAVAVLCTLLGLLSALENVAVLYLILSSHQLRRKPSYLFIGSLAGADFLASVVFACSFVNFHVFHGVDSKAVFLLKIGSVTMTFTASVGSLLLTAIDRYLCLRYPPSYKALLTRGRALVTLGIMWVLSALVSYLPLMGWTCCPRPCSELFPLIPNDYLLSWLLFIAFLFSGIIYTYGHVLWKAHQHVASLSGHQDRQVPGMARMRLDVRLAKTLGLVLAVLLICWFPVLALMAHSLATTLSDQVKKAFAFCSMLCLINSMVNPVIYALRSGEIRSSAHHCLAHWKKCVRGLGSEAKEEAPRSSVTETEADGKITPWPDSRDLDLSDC
Outline: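 Competition binding against [3H]CP55,940 on membranes from Sf9 cells expressing recombinant human CB2 receptor; run at least in duplicate.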

[13] = Bioavailability in mouse; type: ADME, organism-based; details: in vivo
[14] = Intrinsic clearance in dog gut microsomes in presence of NADPH; type: ADME, Canis lupus familiaris, Microsome; outline: as §3
Mus musculus [15] = test: Inhibition of WIN55212-2-induced hypothermia in po dosed mouse assessed as change in rectal temperature administered 15 mins before WIN55212-2 challenge measured after 75 mins; type: functional; details: read-out: ID50 (the source's name)
Outline: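 Antagonist or vehicle (5% mulgofen in saline, 10 mL/kg) given orally 75 min before rectal temperature reading. WIN 55,212-2 mesylate (10 mL/kg) given sc 60 min before the reading, at its time of maximal hypothermia. Metal probe with vaseline inserted about 1.5 cm; highest temperature stable for 10 s recorded. ID50 reported with confidence interval.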

[16] = Bioavailability in dog; type: ADME, organism-based, Canis lupus familiaris; details: in vivo
[17] = Intrinsic clearance in mouse gut microsomes in presence of UGT; type: ADME, Microsome; outline: as §4
Cannabinoid receptor 1 [18] = biological target: T1, Cannabinoid receptor 1; test: biochemical; type: cell-based, CHO
[19] = Bioavailability in rat; type: ADME, organism-based; details: in vivo
[20] = Intrinsic clearance in mouse liver microsomes in presence of UGT; type: ADME, Microsome; outline: as §4
[21] = Intrinsic clearance in dog liver microsomes in presence of NADPH; type: ADME, Canis lupus familiaris, Microsome; outline: as §3
[22] = Intrinsic clearance in rat liver microsomes in presence of NADPH; type: ADME, Microsome; outline: as §3
[23] = Intrinsic clearance in rat liver microsomes in presence of UGT; type: ADME, Microsome; outline: as §4

SMILES | microsomal CLint [1] [µL/min/mg] | microsomal CLint [2] [µL/min/mg] | microsomal CLint [3] [µL/min/mg] | IC50 (Cannabinoid receptor 1 [4]) [nM] | microsomal CLint [5] [µL/min/mg] | ED50 (Mus musculus [15]) [µmol/kg] | further results
CC(C)(CO)CNC(=O)c1cc2cc(C#N)ccc2n1Cc1cc(Cl)cc(Cl)c1 | 98 | 22 | < 6 | 5.37 | 103 | – | –
N#Cc1ccc2c(c1)cc(C(=O)NCCC(O)(C(F)(F)F)C(F)(F)F)n2Cc1cccc(OC(F)(F)F)c1 | < 6 | 24 | < 6 | 6.03 | 20 | – | –
COc1ccc(Cl)cc1Cn1c(C(=O)NCC2(CO)CCC2)cc2cc(C#N)ccc21 | 179 | 34 | < 6 | 2.57 | 196 | – | –
Cc1ccc(C(F)(F)F)cc1Cn1c(C(=O)NCCC(C)(C)O)cc2cc(C#N)ccc21 | < 6 | < 6 | < 6 | 5.13 | 12 | 1.16 | microsomal CLint [6]: < 6 µL/min/mg; clearance (Mus musculus [7]): 10 mL/min/kg; microsomal CLint [8]: 33 µL/min/mg; microsomal CLint [9]: < 6 µL/min/mg; microsomal CLint [10]: < 6 µL/min/mg; clearance (Rattus norvegicus): 200 mL/min/kg; clearance (Canis familiaris): 15 mL/min/kg; microsomal CLint [11]: < 6 µL/min/mg; microsomal CLint [12]: < 6 µL/min/mg; Ki (Cannabinoid receptor 2): > 10000 nM; bioavailability [13]: 31%; microsomal CLint [14]: < 6 µL/min/mg; bioavailability [16]: 42%; microsomal CLint [17]: < 6 µL/min/mg; Ki (Cannabinoid receptor 1 [18]): 4.37 nM; bioavailability [19]: 2%; microsomal CLint [20]: < 6 µL/min/mg; microsomal CLint [21]: 17 µL/min/mg; microsomal CLint [22]: > 280 µL/min/mg; microsomal CLint [23]: > 280 µL/min/mg
COc1ccc(C)cc1Cn1c(C(=O)NCC(C)(C)CO)cc2cc(C#N)ccc21 | 64 | 23 | < 6 | 0.759 | 191 | – | –
N#Cc1ccc2c(c1)cc(C(=O)NCCC1(O)CCC1)n2Cc1cccc(OC(F)(F)F)c1 | < 6 | < 6 | < 6 | 2.63 | 78 | – | –
N#Cc1ccc2c(c1)cc(C(=O)NCCC(O)C(F)(F)F)n2Cc1cccc(OC(F)(F)F)c1 (stereo unspecified) | < 6 | 31 | 26 | 8.13 | 59 | – | –
Cc1c(C(=O)NN2CCCCC2)nn(-c2ccc(Cl)cc2Cl)c1-c1ccc(Cl)cc1 [RIMONABANT] | < 6 | < 6 | < 6 | – | 69 | 1.29 | –
COc1ccc(OC(F)(F)F)cc1Cn1c(C(=O)NCC(C)(C)O)cc2cc(C#N)ccc21 | 8 | < 6 | < 6 | 22.4 | < 6 | > 10 | Ki (Cannabinoid receptor 1 [18]): 5.5 nM
CC(C)(O)CCNC(=O)c1cc2cc(C#N)ccc2n1Cc1cccc(OC(F)(F)F)c1 | 9 | < 6 | < 6 | 13.5 | 9 | 9.67 | Ki (Cannabinoid receptor 1 [18]): 5.01 nM
COc1ccc(OC(F)(F)F)cc1Cn1c(C(=O)NCC(C)(C)CO)cc2cc(C#N)ccc21 | 68 | 31 | < 6 | 1.17 | 69 | 0.88 | microsomal CLint [6]: < 6 µL/min/mg; clearance (Mus musculus [7]): 17 mL/min/kg; microsomal CLint [8]: 45 µL/min/mg; microsomal CLint [9]: < 6 µL/min/mg; microsomal CLint [10]: < 6 µL/min/mg; clearance (Rattus norvegicus): 104 mL/min/kg; clearance (Canis familiaris): 7 mL/min/kg; microsomal CLint [11]: 7 µL/min/mg; microsomal CLint [12]: < 6 µL/min/mg; Ki (Cannabinoid receptor 2): > 10000 nM; bioavailability [13]: 30%; microsomal CLint [14]: < 6 µL/min/mg; bioavailability [16]: 67%; microsomal CLint [17]: < 6 µL/min/mg; Ki (Cannabinoid receptor 1 [18]): 0.398 nM; bioavailability [19]: 8%; microsomal CLint [20]: < 6 µL/min/mg; microsomal CLint [21]: < 6 µL/min/mg; microsomal CLint [22]: 69 µL/min/mg; microsomal CLint [23]: 191 µL/min/mg
COc1ccc(Cl)cc1Cn1c(C(=O)NCC(C)(C)CO)cc2cc(C#N)ccc21 | 63 | 10 | < 6 | 2 | 83 | – | –
Cc1ccc(C)c(Cn2c(C(=O)NCC(C)(C)CO)cc3cc(C#N)ccc32)c1 | 124 | 29 | < 6 | 0.631 | 257 | – | –
COc1ccc(OC(F)(F)F)cc1Cn1c(C(=O)NCC2(CO)CC2)cc2cc(C#N)ccc21 | 51 | 18 | < 6 | 5.13 | 139 | – | –
